Data: ChEMBL document CHEMBL1795270, “Synthesis and biological evaluation of a novel human stem/progenitor cells proliferation activator: 4-(4-(5-mercapto-1,3,4-oxadiazol-2-yl)phenyl) thiosemicarbazide (Stemazole)” (Eur J Med Chem, 2011)
The source made the active and inactive calls. No cut-off for these calls is given here.

Key:
[1] = Solubility of the compound in DMSO; assay type: physicochemical
[2] = Induction of human HSC proliferation after 4 days by luminescent cell viability assay; assay type: functional
Procedure, shortened: (§1)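 Sixth-passage HSCs (kept as neurospheres in DMEM/F12 with bFGF, EGF, B27) plated at 1×10^3 cells/well in basic medium, left 24 h, then given serial dilutions for 4 days. DMSO as negative control, bFGF as positive control. Read-out by CellTiter-Glo: reagent added to the cells, 10 min at ambient temperature, then luminescence read. Values relative to DMSO (100%). At least triplicate, repeated three times, mean ± SD.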

Homo sapiens [3] = species: Homo sapiens; assay: Induction of human HSC proliferation under serum free condition at 5 to 40 uM by cell counting and luminescent cell viability assay; assay type: functional; conditions: TDE = time-dependent effect
Procedure, shortened: (§2)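 HSCs kept serum-free without bFGF, seeded at 1×10^3 cells/well, then given a range of concentrations for 2, 4 and 6 days. Read at each time point by phase-contrast imaging, cell counting (three pictures per group, haemocytometer) and CellTiter-Glo luminescence. DMSO as negative control, bFGF as positive control. Mean ± SD.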

Homo sapiens [4] = species: Homo sapiens; assay: Induction of human HSC proliferation under serum free condition after 4 days by cell counting and luminescent cell viability assay; assay type: functional; procedure, shortened: as §2
Homo sapiens [5] = species: Homo sapiens; assay: Induction of human CSC proliferation after 4 days by luminescent cell viability assay; assay type: functional
Procedure, shortened: (§3)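 Third-passage CSCs (maintained in IMDM with 10% FBS and 2-mercaptoethanol) plated at 1×10^3 cells/well in basic medium, left 24 h, then treated for 4 days. DMSO as negative control. Viability read by CellTiter-Glo luminescence after 10 min at ambient temperature. At least triplicate, repeated three times, mean ± SD.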

[6] = Cytotoxicity against human HSC assessed as morphological changes 13.8 to 40.2 uM up to 6 days by phase contrast microscopy; conditions: 144 h
Procedure, shortened: (§4)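 Phase-contrast microscope images of HSCs treated with various concentrations, DMSO or bFGF, taken at 2, 4 and 6 days. Scored by morphology, including signs of differentiation such as axonal growth or adipose drop appearance.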

[7] = Cytotoxicity against human HSC assessed as axonal growth or adipose drop appearance 13.8 to 40.2 uM up to 6 days by phase contrast microscopy; conditions: 144 h; procedure, shortened: as §4
Homo sapiens [8] = species: Homo sapiens; assay: Induction of human PSC proliferation after 4 days by luminescent cell viability assay; assay type: functional
Procedure, shortened: as §3, with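 “Sixth-passage PSCs (expanded” for “Third-passage CSCs (maintained”, “DMEM/F12, 7.33 mM glucose,” for “IMDM”, “20 ng/mL bFGF)” for “2-mercaptoethanol)”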

Homo sapiens [9] = species: Homo sapiens; assay: Induction of human HSC proliferation assessed as fold increase after 6 days by direct phase contrast microscopy; assay type: functional; procedure, shortened: as §2
[10] = Induction of human HSC proliferation assessed as population doubling time at 41.6 uM by cell counting and luminescent cell viability assay (reference value: 73.6 hrs); assay type: functional
[11] = Cytotoxicity against human HSC after 4 days at 100 uM by luminescent cell viability assay; conditions: 96 h; procedure, shortened: as §1
[12] = Inhibition of human HSC proliferation after 4 days by luminescent cell viability assay; conditions: 96 h; procedure, shortened: as §1
[13] = Homo sapiens, 96 h, read-out: EC50

S=C(NNCc1ccccc1)Nc1ccc(-c2nnc(S)o2)cc1
solubility [1]: soluble
EC50 [2]: Not Active

NNC(=S)Nc1ccc(-c2nnc(S)o2)cc1 [STEMAZOLE]
solubility [1]: soluble
Activity (Homo sapiens [3]): tde
Activity (Homo sapiens [4]): Dose-dependent effect
Activity (Homo sapiens [5]): Active
Activity [6]: Non-toxic
Activity [7]: Non-toxic
Activity (Homo sapiens [8]): Active
fold change (FC) (Homo sapiens [9]): 3
Time [10]: 48.5 h
Activity [11]: Non-toxic
EC50 [2, 13]: 7.5 µM

CNNC(=S)Nc1ccc(-c2nnc(S)o2)cc1
solubility [1]: soluble

NNC(=S)Nc1ccc(-c2nnc(S)o2)cc1Br
solubility [1]: soluble
Activity [11]: Toxic
EC50 [2, 13]: 10 µM

S=C(NNc1ccc(Cl)cc1)Nc1ccc(-c2nnc(S)o2)cc1
solubility [1]: soluble
IC50 [12]: 3.2 µM

COc1ccc(NNC(=S)Nc2ccc(-c3nnc(S)o3)cc2)cc1
solubility [1]: soluble
IC50 [12]: 42.7 µM

S=C(NNc1ccccc1)Nc1ccc(-c2nnc(S)o2)cc1
solubility [1]: soluble
IC50 [12]: 8.3 µM
